Screening results (PubChem BioAssay)
An excerpt weighted towards active compounds, which were near 3.3% of everything screened.
HTR1E agonist – activates the human 5-HT1E serotonin receptor. P28566. CHO 5-HT1E Ga15 NFAT-bla reporter, FRET; 0% DMSO wells, 100% control agonist wells. activation, % at 6 µM. 0.69% of 65,000 active. AID 574;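 active = activation above a set limit, the screen-wide mean activation plus 3 SD, cut at about 8.5% in these data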;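 note: 100% = positive control agonist at 1 µM giving full maximal response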
Target sequence (P28566 whole entry, looked up): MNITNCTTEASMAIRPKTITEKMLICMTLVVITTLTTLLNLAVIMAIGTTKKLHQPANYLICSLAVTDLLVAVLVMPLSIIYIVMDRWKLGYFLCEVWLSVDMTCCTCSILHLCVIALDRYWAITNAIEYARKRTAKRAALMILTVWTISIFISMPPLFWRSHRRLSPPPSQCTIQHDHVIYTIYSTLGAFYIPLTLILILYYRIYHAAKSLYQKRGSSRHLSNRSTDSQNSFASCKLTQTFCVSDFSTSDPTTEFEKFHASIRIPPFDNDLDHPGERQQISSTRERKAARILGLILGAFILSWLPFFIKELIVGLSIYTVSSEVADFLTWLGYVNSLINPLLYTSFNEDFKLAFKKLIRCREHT
HTR1A agonist – agonists of human 5-HT1a serotonin receptor | P08908 | CHO 5-HT1a Ga15 NFAT-bla reporter, FRET ratio; 0% basal, 100% maximal reference agonist | activation, % at 10 µM | 0.56% of 65,000 active;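 active = activation above the screen-wide mean activation plus 3 SD, cut at about 19% in these data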;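 note: 0% = DMSO wells and 100% = 5-CT at EC100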
HEK293 NFkB inh – lowers PMA/ionomycin-induced NF-kB signal in HEK293 cells; 0.21% of 62,000 active; inhibition, % at 3 µM; HEK-293 NF-kB luciferase reporter, luminescence; AID 465;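 active = inhibition above the mean of all tested compounds plus 3 SD, cut at about 40% in these data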;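 note: 0% = stimulated DMSO wells and 100% = 10 µM reference inhibitor 5653914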
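System: NF-kB luciferase reporter HEK-293 cells | Replication: Single test | Control set: DMSO vs reference inhibitor | Evaluation: % inhibition | Schedule: 1 h pretreatment, 16 h stimulation, 37 °C | Probe or stimulus: PMA with ionomycin | Compound dosing: One dose, 3 µM | Detection: Luciferase luminescence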
5-HT1A blocker – antagonists of human 5-HT1a serotonin receptor; P08908; CHO 5-HT1a Ga15 NFAT-bla reporter, antagonist mode; inhibition, % at 10 µM; 0.68% of 62,000 active;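 active = inhibition above the mean of all tested compounds plus 3 SD, cut at about 43% in these data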;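 note: receptor stimulated by 5-CT agonist at 100 nM near EC80; beta-lactamase reporter measured by ratiometric fluorescence of a cleavable substrate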
HTR1E antagonist – 5-HT1E (human) receptor antagonism; P28566; CHO 5-HT1E Ga15 NFAT-bla reporter, FRET, antagonist; inhibition, % at 6 µM; 0.99% of 65,000 active;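 active = inhibition above a set limit, the mean inhibition across every tested compound plus 3 SD, cut at about 29% in these data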;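 note: signal is the 460 over 535 nm emission ratio of beta-lactamase substrate; 0% = agonist plus DMSO wells and 100% = wells without agonist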
Jurkat tox 60K – cytotoxic compounds reducing Jurkat cell viability. Jurkat E6.1 viability, ATP luminescence, 48 h. inhibition, % at 4 µM. 1.2% of 56,000 active. AID 463;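 active = inhibition above the mean inhibition of all tested compounds plus 3 SD, cut at about 28% in these data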
Starred values were filed as active, the others as inactive; nt = not tested or not shown.

SMILES	HTR1E agonist	HTR1A agonist	HEK293 NFkB inh	5-HT1A blocker	HTR1E antagonist	Jurkat tox 60K
O=C(Nc1nc(-c2ccc(S(=O)(=O)N3CCCCCC3)cc2)cs1)c1cccs1	2	5	12	-15	-10	29*
CCOC(=O)c1cn2c3c(c(F)c(F)c(F)c3c1=O)SC(N1CCCC1)=N2	-1	-3	15	8	12	8
CC(C)(C)OC(=O)N1CCN(c2ccc(NC(=O)c3cc4ccccc4oc3=O)cc2)CC1	-2	-1	14	9	1	nt
Cc1nn(C(C)C(=O)N2CCN(c3ccccn3)CC2)c(=O)c2cc3occc3n12 (configuration not stated)	0	-1	20	-10	-7	-7
O=S(=O)(NCCCN1CCN(c2ccccc2F)CC1)c1cccc2cccnc12	9.1*	6	-4	40	-5	-8
COc1cccc(Cn2c(-c3nonc3N)nc3ccccc32)c1	0	-2	12	46*	39*	81*
Cc1ccc(C(=O)N2CCCC(c3nc4c(nnn4Cc4ccccc4)c(=O)[nH]3)C2)cc1 (configuration not stated)	0	21*	3	4	8	0
COc1ccc(NC(=O)C2CCCN(c3c4c(nc5ncnn35)CCC4)C2)cc1OC (configuration not stated)	0	1	17	-15	6	7
CNc1nc(C)c(C(=O)OCC(=O)OC)s1	0	-1	10	5	6	2
CC(C)Oc1ccccc1C1CC(=O)Nc2cc3c(cc21)OCO3 (configuration not stated)	1	-2	26	54*	61*	97*
COc1ccccc1NC(=O)N1CCc2[nH]c3ccc(F)cc3c2C1	-2	1	9	29	29*	0
CCOc1ccc(NC(=O)N2CCN(c3nc4ccccc4s3)CC2)cc1	17*	-1	26	-4	13	17
Cc1ccc(NC(=O)CCNS(=O)(=O)c2ccc3c(c2)oc(=O)n3C)cc1	32*	-1	10	-11	-8	-3
COc1cc2c(cc1OC)-c1cc(N3CCCc4ccccc43)nc(=O)n1CC2	2	2	24	13	64*	-3
Cc1cc(C)n(CC2CC(=O)N(c3ccc(Cl)c(Cl)c3)C2=O)n1 (configuration not stated)	0	0	nt	nt	-11	nt
COc1ccccc1N1CCN(Cc2ccc(OC)c(OC)c2OC)CC1	31*	4	20	62*	-1	7
CCC(=O)Nc1ccc(NC(=O)CSc2nnnn2C(C)C)cc1	0	0	-2	3	9	-10
Cc1cc(C)nc(SCc2nnc(SCc3ccccc3Cl)o2)n1	-1	-1	20	-5	6	19
OCCOCCn1c(-c2ccccc2)nc(=S)c2c1CCCC2	1	-2	3	-6	8	-2
O=C(O)CCCNS(=O)(=O)c1cccs1	-1	20*	12	7	11	13
CCOc1ccc(S(=O)(=O)Nc2cc(OC)ccc2OC)cc1	0	-2	33	52*	65*	96*
CCOC(=O)N1CCC(NC(=O)CC(NS(=O)(=O)c2ccc(Cl)cc2)c2ccco2)CC1 (configuration not stated)	1	29*	12	-16	-3	-1
O=C(OCc1nnc(-c2ccccc2)o1)c1ccc2c(c1)OCCO2	0	0	16	-16	2	1
O=C(NCCc1c[nH]c2ccccc12)c1ccc(-n2cnnn2)cc1	-1	-4	3	4	10	1
CC(=O)Nc1ccc(NC(=O)CSC2=NCCS2)cc1	0	-3	3	3	-5	-6
Cc1cc(C)c(NC(=O)c2cc3c(nc4sccn43)s2)c(C)c1	0	0	4	23	29*	-6
O=C(NCc1ccc2c(c1)OCO2)C1CCN(Cc2cnn(-c3ccccc3)c2-n2cccc2)CC1	12*	0	18	-4	0	nt
CN(C(=O)c1ccc(NC(=O)c2cnccn2)cc1)C1CCCCC1	-1	0	2	-2	5	nt
